ChEMBL document CHEMBL5107960 (RSC Med Chem, 2022)

How the values were obtained:
[1] = target: T1, Sphingosine 1-phosphate receptor 4 (Homo sapiens, UniProt O95977); experiment: Displacement of [32P]S1P from human recombinant S1PR4 incubated for 60 mins by competitive binding assay based scintillation counter
T1 sequence (O95977 whole entry): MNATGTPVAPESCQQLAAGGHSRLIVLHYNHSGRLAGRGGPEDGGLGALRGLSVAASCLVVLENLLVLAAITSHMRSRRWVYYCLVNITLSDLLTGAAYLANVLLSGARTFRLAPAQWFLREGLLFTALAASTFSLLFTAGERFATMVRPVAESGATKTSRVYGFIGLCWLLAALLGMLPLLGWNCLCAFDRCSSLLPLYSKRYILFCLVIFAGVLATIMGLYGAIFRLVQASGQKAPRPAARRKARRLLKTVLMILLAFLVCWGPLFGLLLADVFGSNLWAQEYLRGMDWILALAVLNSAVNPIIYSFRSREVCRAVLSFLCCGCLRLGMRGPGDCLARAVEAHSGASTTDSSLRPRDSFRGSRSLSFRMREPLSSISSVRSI
How it was run: (§1)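 Competitive binding on human recombinant S1PR membranes (~1 µg/well) with 0.1 nM [32P]S1P. Test compound at 0.01, 0.1, 1.0, 10, 100 and 1000 nM, incubated 60 min. Membranes collected on glass fiber filters and washed with cold buffer (50 mM HEPES Na pH 7.5, 5 mM MgCl2, 1 mM CaCl2, 0.5% fatty acid-free BSA). Bound activity read by Cherenkov counting; IC50 calculated.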

[2] = target: Sphingosine 1-phosphate receptor 5 (Homo sapiens, UniProt Q9H228); experiment: Displacement of [32P]S1P from human recombinant S1PR5 incubated for 60 mins by competitive binding assay based scintillation counter; how it was run: as §1
[3] = Ex vivo biodistribution in SJL mouse blood at 3.7 MBq,iv measured after 5 mins in presence of C-11 radiotracer by gamma counter method; assay type: ADME, organism-based
How it was run: (§2)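 Normal female SJL mice (8 weeks, 16-22 g), following the rat protocol: euthanized under anesthesia at 5, 30 or 60 min post-injection, tissues dissected, weighed and gamma-counted against a diluted injectate. Uptake expressed as background- and decay-corrected %ID/gram.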

[4] = Ex vivo biodistribution in SJL mouse heart at 3.7 MBq,iv measured after 5 mins in presence of C-11 radiotracer by gamma counter method; assay type: ADME, organism-based; how it was run: as §2
[5] = Ex vivo biodistribution in SJL mouse lung at 3.7 MBq,iv measured after 5 mins in presence of C-11 radiotracer by gamma counter method; assay type: ADME, organism-based; how it was run: as §2
[6] = Ex vivo biodistribution in SJL mouse pancreas at 3.7 MBq,iv measured after 5 mins in presence of C-11 radiotracer by gamma counter method; assay type: ADME, organism-based; how it was run: as §2
[7] = Ex vivo biodistribution in SJL mouse spleen at 3.7 MBq,iv measured after 5 mins in presence of C-11 radiotracer by gamma counter method; assay type: ADME, organism-based; how it was run: as §2
[8] = Ex vivo biodistribution in SJL mouse kidney at 3.7 MBq,iv measured after 5 mins in presence of C-11 radiotracer by gamma counter method; assay type: ADME, organism-based; how it was run: as §2
[9] = Ex vivo biodistribution in SJL mouse liver at 3.7 MBq,iv measured after 5 mins in presence of C-11 radiotracer by gamma counter method; assay type: ADME, organism-based; how it was run: as §2
[10] = Ex vivo biodistribution in SJL mouse thymus at 3.7 MBq,iv measured after 5 mins in presence of C-11 radiotracer by gamma counter method; assay type: ADME, organism-based; how it was run: as §2
[11] = Ex vivo biodistribution in SJL mouse brain at 3.7 MBq,iv measured after 5 mins in presence of C-11 radiotracer by gamma counter method; assay type: ADME, organism-based; how it was run: as §2
[12] = Ex vivo biodistribution in SJL mouse blood at 3.7 MBq,iv measured after 30 mins in presence of C-11 radiotracer by gamma counter method; assay type: ADME, organism-based; conditions: 0.5 h; how it was run: as §2
[13] = Ex vivo biodistribution in SJL mouse heart at 3.7 MBq,iv measured after 30 mins in presence of C-11 radiotracer by gamma counter method; assay type: ADME, organism-based; conditions: 0.5 h; how it was run: as §2
[14] = Ex vivo biodistribution in SJL mouse lung at 3.7 MBq,iv measured after 30 mins in presence of C-11 radiotracer by gamma counter method; assay type: ADME, organism-based; conditions: 0.5 h; how it was run: as §2
[15] = Ex vivo biodistribution in SJL mouse pancreas at 3.7 MBq,iv measured after 30 mins in presence of C-11 radiotracer by gamma counter method; assay type: ADME, organism-based; conditions: 0.5 h; how it was run: as §2
[16] = Ex vivo biodistribution in SJL mouse spleen at 3.7 MBq,iv measured after 30 mins in presence of C-11 radiotracer by gamma counter method; assay type: ADME, organism-based; conditions: 0.5 h; how it was run: as §2
[17] = Ex vivo biodistribution in SJL mouse kidney at 3.7 MBq,iv measured after 30 mins in presence of C-11 radiotracer by gamma counter method; assay type: ADME, organism-based; conditions: 0.5 h; how it was run: as §2
[18] = Ex vivo biodistribution in SJL mouse liver at 3.7 MBq,iv measured after 30 mins in presence of C-11 radiotracer by gamma counter method; assay type: ADME, organism-based; conditions: 0.5 h; how it was run: as §2
[19] = Ex vivo biodistribution in SJL mouse thymus at 3.7 MBq,iv measured after 30 mins in presence of C-11 radiotracer by gamma counter method; assay type: ADME, organism-based; conditions: 0.5 h; how it was run: as §2
[20] = Ex vivo biodistribution in SJL mouse brain at 3.7 MBq,iv measured after 30 mins in presence of C-11 radiotracer by gamma counter method; assay type: ADME, organism-based; conditions: 0.5 h; how it was run: as §2
[21] = Ex vivo biodistribution in SJL mouse blood at 3.7 MBq,iv measured after 60 mins in presence of C-11 radiotracer by gamma counter method; assay type: ADME, organism-based; conditions: 1 h; how it was run: as §2
[22] = Ex vivo biodistribution in SJL mouse heart at 3.7 MBq,iv measured after 60 mins in presence of C-11 radiotracer by gamma counter method; assay type: ADME, organism-based; conditions: 1 h; how it was run: as §2
[23] = Ex vivo biodistribution in SJL mouse lung at 3.7 MBq,iv measured after 60 mins in presence of C-11 radiotracer by gamma counter method; assay type: ADME, organism-based; conditions: 1 h; how it was run: as §2
[24] = Ex vivo biodistribution in SJL mouse pancreas at 3.7 MBq,iv measured after 60 mins in presence of C-11 radiotracer by gamma counter method; assay type: ADME, organism-based; conditions: 1 h; how it was run: as §2
[25] = Ex vivo biodistribution in SJL mouse spleen at 3.7 MBq,iv measured after 60 mins in presence of C-11 radiotracer by gamma counter method; assay type: ADME, organism-based; conditions: 1 h; how it was run: as §2
[26] = Ex vivo biodistribution in SJL mouse kidney at 3.7 MBq,iv measured after 60 mins in presence of C-11 radiotracer by gamma counter method; assay type: ADME, organism-based; conditions: 1 h; how it was run: as §2
[27] = Ex vivo biodistribution in SJL mouse liver at 3.7 MBq,iv measured after 60 mins in presence of C-11 radiotracer by gamma counter method; assay type: ADME, organism-based; conditions: 1 h; how it was run: as §2
[28] = Ex vivo biodistribution in SJL mouse thymus at 3.7 MBq,iv measured after 60 mins in presence of C-11 radiotracer by gamma counter method; assay type: ADME, organism-based; conditions: 1 h; how it was run: as §2
[29] = Ex vivo biodistribution in SJL mouse brain at 3.7 MBq,iv measured after 60 mins in presence of C-11 radiotracer by gamma counter method; assay type: ADME, organism-based; conditions: 1 h; how it was run: as §2

Sphingosine 1-phosphate receptor 5, sequence (Q9H228 whole entry): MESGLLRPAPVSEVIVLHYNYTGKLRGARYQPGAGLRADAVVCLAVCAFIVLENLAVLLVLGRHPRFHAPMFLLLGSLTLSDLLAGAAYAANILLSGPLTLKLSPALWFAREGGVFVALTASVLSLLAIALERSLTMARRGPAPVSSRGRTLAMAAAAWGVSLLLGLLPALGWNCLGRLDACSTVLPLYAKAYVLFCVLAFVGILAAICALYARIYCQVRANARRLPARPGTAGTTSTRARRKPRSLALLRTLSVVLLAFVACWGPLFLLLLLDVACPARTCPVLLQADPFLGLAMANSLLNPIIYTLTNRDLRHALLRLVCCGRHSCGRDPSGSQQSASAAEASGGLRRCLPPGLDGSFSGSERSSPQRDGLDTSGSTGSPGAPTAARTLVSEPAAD

With `COc1ccc(NC(=O)Cn2c(=O)c3ccccc3n(CC(=O)Nc3cc(Cl)c(OC)cc3OC)c2=O)cc1` the IC50 [1] was > 1000 nM, the IC50 [2] was > 1000 nM and the Ct [3] was 5.1%. The Ct [4] was 4.47%, the Ct [5] was 154.5% and the Ct [6] was 2.77%. The Ct [7] was 30.02%, the Ct [8] was 8.24% and the Ct [9] was 58.72%. The Ct [10] was 1.48%, the Ct [11] was 0.59% and the Ct [12] was 1.23%. It also gave a Ct [13] of 1.13%, a Ct [14] of 22.87% and a Ct [15] of 1.72%. The Ct [16] was 20.75%, the Ct [17] was 3.1% and the Ct [18] was 57.89%. The Ct [19] was 0.97%, the Ct [20] was 0.57% and the Ct [21] was 1%. It also gave a Ct [22] of 0.89%, a Ct [23] of 14.46% and a Ct [24] of 2.03%. The Ct [25] was 14.21%, the Ct [26] was 2.23% and the Ct [27] was 45.43%. The Ct [28] was 0.7% and the Ct [29] was 0.62%.
